Assay results as given in ChEMBL document CHEMBL1131242, “6beta-Acetoxynortropane: a potent muscarinic agonist with apparent selectivity toward M2-receptors” (J Med Chem, 1998).
Numbering of substitutions follows the chain as printed.

What was measured:
[1] = target: Muscarinic acetylcholine receptor M4 (Homo sapiens) (UniProt P08173); assay: Inhibitory activity against [3H]-cyclic AMP accumulation in CHO transfected cells mediated by Muscarinic acetylcholine receptor M4
[2] = target: Muscarinic acetylcholine receptor M2 (Homo sapiens) (UniProt P08172); assay: Inhibition of binding of [3H]quinuclidinyl benzilate to Muscarinic acetylcholine receptor M2 in membranes of transfected CHO cells
[3] = target: T1, Muscarinic acetylcholine receptor M1 (Rattus norvegicus, UniProt P08482); assay: Inhibition of binding of [3H]oxotremorine M to Muscarinic acetylcholine receptor M1 in rat cerebral cortical membranes; assay type: cell membranes, Membrane
T1 sequence (P08482 whole entry): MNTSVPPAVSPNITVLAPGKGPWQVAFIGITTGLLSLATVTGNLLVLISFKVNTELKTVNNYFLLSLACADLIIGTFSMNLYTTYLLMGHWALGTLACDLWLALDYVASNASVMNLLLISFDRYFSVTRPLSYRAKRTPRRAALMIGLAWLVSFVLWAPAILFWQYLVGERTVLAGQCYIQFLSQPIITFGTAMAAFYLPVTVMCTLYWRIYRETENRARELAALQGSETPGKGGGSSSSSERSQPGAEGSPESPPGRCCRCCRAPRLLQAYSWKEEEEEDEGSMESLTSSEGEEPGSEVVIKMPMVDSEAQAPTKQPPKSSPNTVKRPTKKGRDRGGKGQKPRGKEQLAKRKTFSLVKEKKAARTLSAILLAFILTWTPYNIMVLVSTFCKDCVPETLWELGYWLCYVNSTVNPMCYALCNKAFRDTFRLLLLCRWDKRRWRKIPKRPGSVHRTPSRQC
Procedure, shortened: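 Agonist radioligand assay: rat cortical membranes with 2 nM [3H]oxotremorine M in 25 mM sodium phosphate pH 7.4 with 5 mM MgCl2, 2 h at 25 °C, in triplicate. Nonspecific binding used 5 µM atropine. Filtration followed by scintillation counting.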

[4] = target: T2, Muscarinic acetylcholine receptor M3 (Homo sapiens, UniProt P20309); assay: Inhibition of binding of [3H]quinuclidinyl benzilate to muscarinic receptors in membranes of CHO cells transfected with Muscarinic acetylcholine receptor M3; assay type: cell membranes
Target sequence in this assay (P20309 whole entry): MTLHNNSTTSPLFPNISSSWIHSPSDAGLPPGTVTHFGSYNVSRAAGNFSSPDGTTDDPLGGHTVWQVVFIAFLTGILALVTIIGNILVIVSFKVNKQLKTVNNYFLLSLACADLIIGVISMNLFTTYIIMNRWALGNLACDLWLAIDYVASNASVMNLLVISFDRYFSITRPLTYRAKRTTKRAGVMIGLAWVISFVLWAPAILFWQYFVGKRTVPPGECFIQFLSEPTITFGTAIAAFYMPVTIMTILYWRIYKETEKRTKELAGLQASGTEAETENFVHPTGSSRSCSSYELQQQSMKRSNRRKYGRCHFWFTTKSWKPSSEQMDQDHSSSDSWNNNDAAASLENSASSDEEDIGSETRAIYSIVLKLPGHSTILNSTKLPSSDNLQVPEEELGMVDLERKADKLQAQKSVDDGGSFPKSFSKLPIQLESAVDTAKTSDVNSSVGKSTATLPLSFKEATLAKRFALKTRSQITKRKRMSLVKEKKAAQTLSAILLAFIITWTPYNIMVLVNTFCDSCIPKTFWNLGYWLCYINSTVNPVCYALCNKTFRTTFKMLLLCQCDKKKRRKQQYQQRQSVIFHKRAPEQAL

[5] = target: T1, Muscarinic acetylcholine receptor M1; assay: Inhibition of binding of [3H]quinuclidinyl benzilate to Muscarinic acetylcholine receptor M1 in rat cerebral cortical membranes; assay type: cell membranes, Membrane
Procedure, shortened: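 Rat cerebral cortex membranes were homogenised in 50 mM Tris-HCl pH 7.4 and diluted in HEPES binding buffer. They were incubated with 0.2 nM [3H]quinuclidinyl benzilate in 20 mM HEPES pH 7.4 with 10 mM MgCl2 and 100 mM NaCl for 30 min at 37 °C, in triplicate. Nonspecific binding used 1 µM atropine. Filtration was followed by scintillation counting.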

[6] = target: T1, Muscarinic acetylcholine receptor M1
[7] = target: T3, Muscarinic acetylcholine receptor M1 (Homo sapiens, UniProt P11229); assay: Inhibition of binding of [3H]quinuclidinyl benzilate to muscarinic receptors in membranes of CHO cells transfected with Muscarinic acetylcholine receptor M1; assay type: cell membranes
T3 sequence (P11229 whole entry): T1 sequence (P08482 whole entry) with V5A, S254T, S309P, K320R, G337A, V413I
Procedure, shortened: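 Membranes from CHO cells expressing human M1 receptor, harvested at 80-100% confluence. Competition against 0.2 nM [3H]quinuclidinyl benzilate in 25 mM sodium phosphate pH 7.4 with 5 mM MgCl2; 30 min at 37 °C, triplicate. Nonspecific binding with 10 μM atropine. Filtration and scintillation counting.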

[8] = target: T1, Muscarinic acetylcholine receptor M1; assay: Affinity versus [3H]oxotremorine M (agonist) binding to Muscarinic acetylcholine receptor M1 in Rat Cerebral Cortical Membranes, (Kd=[…])
[9] = target: T2, Muscarinic acetylcholine receptor M3; assay: Inhibitory activity against stimulation of [3H]inositol monophosphate accumulation in [3H]inositol-labelled CHO transfected cells mediated by Muscarinic acetylcholine receptor M3
Target sequence in this assay (P20309 whole entry, looked up): as the sequence (P20309 whole entry) above

## CC(=O)OC1CC2CCCC1N2 (centres undefined)
[1]
  IC50: 11 nM (agonist)
[2]
  Ki: 2.6 nM
[3]
  Ki: 5.6 nM
[4]
  Ki: 680 nM
[5]
  Ki: 21000 nM
[6]
  Ki: 22000 nM
[7]
  Ki: 21000 nM
[8]
  Ki: 5.6 nM
[9]
  EC50: 3.6 nM
